The values that follow come from ChEMBL document CHEMBL4152343, “Design, Synthesis, and Pharmacological Evaluation of Second-Generation Tetrahydroisoquinoline-Based CXCR4 Antagonists with Favorable ADME Properties” (J Med Chem, 2018).

As usually defined, the IC50 is the point on the concentration scale where inhibition reaches its midpoint. Usually EC50 stands for the concentration needed to bring the measured effect to its halfway point.

Series [1] is described as follows: Metabolic stability in human liver microsomes assessed as parent compound remaining after 10 mins by LC-MS/MS analysis. Type of series: ADME, microsome. As to conditions: read-out: Stability. In outline: (§1)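 Compound depletion measured by LC/MS/MS after 10 min at 37 °C in liver microsome preparations (CYP450 and other NADP-dependent enzymes). Values are % of compound remaining; duplicates in a single experiment.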

The nature of series [2]: Permeability of compound at pH 7.4 by PAMPA. As to conditions: read-out: permeability. Type of series: ADME. In outline: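 Compound from 10 mM DMSO stock diluted 1:100 to 100 µM (1% DMSO) in pH 7.4 or pH 5.5 donor buffer, then filtered. Lipid-coated filter membrane with pH 7.4 acceptor buffer; incubated 4 h at room temperature. UV plate reading gives Pc. Duplicates in two independent experiments unless noted.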
For orientation: PAMPA measures passive passage across an artificial lipid membrane.

Series [3] has as its target Cytochrome P450 2D6 (Homo sapiens, UniProt P10635). Description: Inhibition of recombinant human CYP2D6 expressed in insect cells microsomes using AMMC as substrate preincubated for 30 mins followed by NADP addition and measured after 45 mins by fluorescence analysis. It counts as ADME.
The target in series [4] is T1, C-X-C chemokine receptor type 4 (Homo sapiens, UniProt P61073). The series can be described thus: Agonist activity at CXCR4 in human CCRF-CEM cells assessed as induction of calcium release incubated for 25 mins by calcium flux assay. Type of series: functional, cell-based. A digest of the protocol: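 CCRF-CEM T lymphoblasts (endogenous CXCR4) in HBSS/20 mM HEPES/0.1% fatty-acid-free BSA, 40,000 cells/well, dye-loaded 30 min at 37°C, then 15 min at room temperature. Compounds added at final 25,000–0.423 nM (0.5% DMSO) and calcium flux read by FDSS for 90 s.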
T1 sequence (P61073 whole entry): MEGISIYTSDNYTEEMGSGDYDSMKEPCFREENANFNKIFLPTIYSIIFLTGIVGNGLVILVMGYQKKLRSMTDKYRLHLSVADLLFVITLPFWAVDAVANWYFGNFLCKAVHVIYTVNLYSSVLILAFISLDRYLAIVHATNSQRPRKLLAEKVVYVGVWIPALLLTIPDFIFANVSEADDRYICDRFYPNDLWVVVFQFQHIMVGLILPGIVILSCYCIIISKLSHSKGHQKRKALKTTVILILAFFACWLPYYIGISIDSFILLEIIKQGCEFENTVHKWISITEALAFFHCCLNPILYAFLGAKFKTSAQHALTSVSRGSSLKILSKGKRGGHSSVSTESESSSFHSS
On the technique in general: A change in cytosolic calcium serves as a functional read-out for many receptors and channels.

Series [5] deals with Cytochrome P450 3A4 (Homo sapiens, UniProt P08684). Description: Inhibition of human CYP3A4. Type of series: ADME.
Cytochrome P450 3A4, sequence (P08684 whole entry): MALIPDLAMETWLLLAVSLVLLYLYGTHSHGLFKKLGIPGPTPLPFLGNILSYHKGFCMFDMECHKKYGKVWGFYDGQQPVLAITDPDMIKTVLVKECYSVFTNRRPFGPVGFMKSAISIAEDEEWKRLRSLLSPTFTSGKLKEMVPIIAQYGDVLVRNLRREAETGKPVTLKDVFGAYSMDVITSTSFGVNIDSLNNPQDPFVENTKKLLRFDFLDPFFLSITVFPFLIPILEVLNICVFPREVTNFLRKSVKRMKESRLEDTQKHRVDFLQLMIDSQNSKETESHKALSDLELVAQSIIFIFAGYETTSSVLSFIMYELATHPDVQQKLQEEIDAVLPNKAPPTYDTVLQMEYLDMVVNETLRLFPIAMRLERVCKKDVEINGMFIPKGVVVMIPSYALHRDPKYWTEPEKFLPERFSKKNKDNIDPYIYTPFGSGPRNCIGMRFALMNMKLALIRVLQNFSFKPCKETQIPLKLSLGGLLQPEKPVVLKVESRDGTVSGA
The target of series [6] is Muscarinic acetylcholine receptor. Description: Antagonist activity at mAChR in human CCRF-CEM cells assessed as inhibition of acetylcholine-induced calcium release preincubated for 25 mins followed by acetylcholine stimulation and measured for 90 secs by calcium flux assay. It counts as functional, cell-based. A digest of the protocol:
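Endogenous muscarinic receptors in CCRF-CEM cells (HBSS/HEPES/BSA buffer, 40,000 cells/well, dye-loaded 30 min at 37°C). Calcium flux recorded 90 s by FDSS. IC50 by 4-parameter logistic fit against an internal control compound; duplicate wells, single experiment.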

Series [7] can be described thus: Metabolic stability in mouse liver microsomes assessed as parent compound remaining after 10 mins by LC-MS/MS analysis. It counts as ADME, microsome. The conditions noted are these: read-out: Stability. In outline: as §1
For series [8], the target named is T1, C-X-C chemokine receptor type 4. The series can be described thus: Antagonist activity at CXCR4 in human CCRF-CEM cells assessed as inhibition of SDF-1alpha-induced calcium release preincubated for 25 mins followed by SDF-1alpha stimulation and measured for 90 secs by calcium flux assay. Type of series: functional, cell-based.

Cytochrome P450 2D6, sequence (P10635 whole entry): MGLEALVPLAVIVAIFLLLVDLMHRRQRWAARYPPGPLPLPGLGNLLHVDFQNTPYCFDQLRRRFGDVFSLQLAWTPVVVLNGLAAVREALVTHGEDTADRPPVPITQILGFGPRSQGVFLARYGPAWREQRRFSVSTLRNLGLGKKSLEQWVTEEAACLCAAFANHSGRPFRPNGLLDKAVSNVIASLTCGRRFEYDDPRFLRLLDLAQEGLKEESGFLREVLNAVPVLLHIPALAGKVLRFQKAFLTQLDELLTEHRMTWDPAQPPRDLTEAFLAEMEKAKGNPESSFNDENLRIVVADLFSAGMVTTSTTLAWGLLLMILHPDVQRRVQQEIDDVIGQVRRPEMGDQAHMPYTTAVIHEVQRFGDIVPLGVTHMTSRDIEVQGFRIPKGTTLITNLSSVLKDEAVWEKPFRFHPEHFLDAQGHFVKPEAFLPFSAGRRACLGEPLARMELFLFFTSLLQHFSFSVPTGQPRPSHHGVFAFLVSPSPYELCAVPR

On to `Cc1cccnc1CN(C)C[C@H]1Cc2c(cccc2N2CCNCC2)CN1`, for which the remaining at 10 min in series [1] is 69.2%. The Papp in series [2] amounted to 19.3 ×10⁻⁶ cm/s. The results for the IC50 in series [3], in series [5] and in series [6] were 100 µM, 1.42 µM and 11.1 µM, respectively. In addition, in series [4], the EC50 is more than 30 µM.
Take `Cc1ccc(CN(C)C[C@H]2Cc3c(cccc3N3CCNCC3)CN2)nc1`: the remaining at 10 min in series [1] came out at 76.8%. Further, the Papp in series [2] came out at 22.5 ×10⁻⁶ cm/s. For the same compound, the values for the IC50 in series [3], in series [5] and in series [6] were 100 µM, more than 20 µM and 9.56 µM, respectively. For the same compound, the EC50 in series [4] is more than 30 µM.
In the case of `FC1(F)CCC(CN(C[C@H]2Cc3c(cccc3N3CCNCC3)CN2)[C@H]2CCCc3cccnc32)CC1`, the remaining at 10 min came to 68.6% in series [1] and 76.6% in series [7]. The IC50 in series [3] was 8.45 µM; in series [5] it was 5.62 µM; in series [6] it was more than 33.3 µM. Moreover, the EC50 in series [4] was more than 30 µM.
Take `CN1CCN(c2cccc3c2C[C@H](CN2CCC[C@H]4CCc5cccnc5[C@H]42)NC3)CC1`: in series [1], the remaining at 10 min stood at 67.8%. In addition, the Papp in series [2] amounted to 32.3 ×10⁻⁶ cm/s. For the same compound, the IC50 was more than 20 µM in series [3], more than 20 µM in series [5] and more than 16.7 µM in series [6]. Moreover, the EC50 in series [4] was more than 30 µM.
On to `Cc1cnc2c(c1)CCC[C@@H]2N(C)C[C@H]1Cc2c(cccc2N2CCNCC2)CN1`, for which, in series [1], the remaining at 10 min came to 100%. Moreover, the Papp in series [2] amounted to 0.9 ×10⁻⁶ cm/s. Further, the IC50 in series [3] was more than 20 µM; in series [5], more than 20 µM; in series [6], more than 16.7 µM. Moreover, the EC50 in series [4] is more than 30 µM.
As to `CN(C[C@H]1Cc2c(cccc2N2CCNC(C)(C)C2)CN1)[C@H]1CCCc2cccnc21`, the remaining at 10 min in series [1] was 100%; in series [7], 44%. For the same compound, the IC50 in series [3] is more than 20 µM; in series [5], more than 20 µM; in series [6], 17.9 µM. For the same compound, the EC50 in series [4] is more than 30 µM.
In the case of `OCCN(C[C@H]1Cc2c(cccc2N2CCNCC2)CN1)[C@H]1CCCc2cccnc21`, the figures for the remaining at 10 min in series [1] and in series [7] were 94.4% and 60.3%, respectively. Moreover, in series [2], the Papp was found to be 1.1 ×10⁻⁶ cm/s. The IC50 in series [3] is more than 20 µM; in series [8], 0.195 µM; in series [5], more than 20 µM; in series [6], more than 33.3 µM. Besides, the EC50 in series [4] is more than 30 µM.
For `CN(C[C@H]1Cc2c(cccc2N2CCN(C3CC3)CC2)CN1)[C@H]1CCCc2cccnc21`, the figures for the remaining at 10 min in series [1] and in series [7] were 15.5% and 7%, respectively. In series [2], the Papp turned out to be 26.5 ×10⁻⁶ cm/s. For the same compound, the IC50 is 6.09 µM in series [3], 0.0235 µM in series [8], 4.23 µM in series [5] and more than 33.3 µM in series [6]. Further, in series [4], the EC50 was more than 30 µM.
Regarding `c1cnc2c(c1)CCC[C@@H]2N(CC1CCCCC1)C[C@H]1Cc2c(cccc2N2CCNCC2)CN1`, the results for the remaining at 10 min in series [1] and in series [7] were 81.6% and 85.6%, respectively. Moreover, the Papp in series [2] was found to be 0.9 ×10⁻⁶ cm/s. The IC50 in series [3] is 5.72 µM; in series [8], 0.715 µM; in series [5], 1.78 µM; in series [6], more than 33.3 µM. In addition, in series [4], the EC50 is more than 30 µM.
As for `CN(C[C@H]1Cc2c(cccc2N2CCN(c3cccc(C(F)(F)F)c3)CC2)CN1)[C@H]1CCCc2cccnc21`, the figures for the remaining at 10 min in series [1] and in series [7] were 90.3% and 72.3%, respectively. The Papp in series [2] was 14.1 ×10⁻⁶ cm/s. The IC50 in series [3] was 6.48 µM; in series [8], more than 16.7 µM; in series [5] it was 2.21 µM; in series [6] it was 9.25 µM. Moreover, the EC50 in series [4] is more than 30 µM.
Consider `CN(C[C@H]1Cc2c(cccc2N2CCN(C3COC3)CC2)CN1)[C@H]1CCCc2cccnc21`, for which the remaining at 10 min in series [1] came to 83.1%; in series [7] it was 50.8%. Further, in series [2], the Papp is 72.5 ×10⁻⁶ cm/s. Moreover, the IC50 in series [3] was more than 20 µM; in series [5] it was more than 20 µM; in series [6], more than 16.7 µM. For the same compound, the EC50 in series [4] was more than 30 µM.
With `CN(C[C@H]1Cc2c(cccc2N2CCN3CCC[C@H]3C2)CN1)[C@H]1CCCc2cccnc21`, the remaining at 10 min in series [1] turned out to be 36.6%; in series [7], 40.1%. In addition, the Papp in series [2] turned out to be 16.7 ×10⁻⁶ cm/s. The values for the IC50 in series [3], in series [5] and in series [6] were more than 20 µM, more than 20 µM and more than 16.7 µM, respectively. The EC50 in series [4] is more than 30 µM.
Regarding `Cc1cnc(CN(C)C[C@H]2Cc3c(cccc3N3CCNCC3)CN2)c(C)c1`, the IC50 in series [3] is more than 20 µM; in series [5] it was more than 20 µM; in series [6], 15.4 µM. Besides, the EC50 in series [4] is more than 30 µM.
Regarding `CC(C)N(C[C@H]1Cc2c(cccc2N2CCNCC2)CN1)[C@H]1CCCc2cccnc21`, the figures for the remaining at 10 min in series [1] and in series [7] were 75% and 91%, respectively. In addition, the Papp in series [2] turned out to be 1.6 ×10⁻⁶ cm/s. Further, the IC50 was more than 20 µM in series [3], 0.364 µM in series [8], more than 20 µM in series [5] and 8.34 µM in series [6]. In series [4], the EC50 is more than 30 µM.
Take `CN1CCN(c2cccc3c2C[C@H](CN(C)[C@H]2CCCc4cccnc42)NC3)CC1`: the results for the remaining at 10 min in series [1] and in series [7] were 75.8% and 17%, respectively. In series [2], the Papp was 99.6 ×10⁻⁶ cm/s. Also, the IC50 in series [3] was more than 20 µM; in series [5] it was more than 20 µM; in series [6], more than 33.3 µM. The EC50 in series [4] was more than 30 µM.
Consider `c1cnc2c(c1)CCC[C@@H]2N(CC1CC1)C[C@H]1Cc2c(cccc2N2CCNCC2)CN1`, for which the remaining at 10 min in series [1] was 82.1%; in series [7], 88.3%. In series [2], the Papp is 8.7 ×10⁻⁶ cm/s. Moreover, the IC50 in series [3] is 8.57 µM; in series [5], more than 20 µM; in series [6] it was 21.6 µM. Moreover, the EC50 in series [4] is more than 30 µM.
As to `CN(C[C@H]1Cc2c(cccc2N2C[C@@H]3C[C@H]2CN3)CN1)[C@H]1CCCc2cccnc21`, the results for the remaining at 10 min in series [1] and in series [7] were 100% and 36.3%, respectively. Further, the IC50 in series [3] is more than 20 µM; in series [8] it was 0.146 µM; in series [5], more than 20 µM; in series [6], more than 16.7 µM. For the same compound, in series [4], the EC50 is more than 30 µM.
As for `C[C@@H]1CN(c2cccc3c2C[C@H](CN(C)[C@H]2CCCc4cccnc42)NC3)C[C@H](C)N1C`, the remaining at 10 min turned out to be 24.6% in series [1] and 39.6% in series [7]. Further, the Papp in series [2] came to 14.2 ×10⁻⁶ cm/s. Moreover, the figures for the IC50 in series [3], in series [5] and in series [6] were more than 20 µM, more than 20 µM and 15.1 µM, respectively. The EC50 in series [4] is more than 30 µM.
With `CN(C[C@H]1Cc2c(cccc2N2C[C@H]3C[C@@H]2CN3)CN1)[C@H]1CCCc2cccnc21`, the remaining at 10 min was determined as 100% in series [1] and 95.9% in series [7]. Besides, the IC50 is more than 20 µM in series [3], more than 20 µM in series [5] and more than 16.7 µM in series [6]. The EC50 in series [4] was more than 30 µM.
As to `CN1Cc2cccc(N3CCNCC3)c2C[C@@H]1CN(C)[C@H]1CCCc2cccnc21`, the remaining at 10 min in series [1] and in series [7] was 100% each time. In addition, the Papp in series [2] was 0.3 ×10⁻⁶ cm/s. For the same compound, the IC50 in series [3] was more than 20 µM; in series [5], more than 20 µM; in series [6] it was 26.3 µM. For the same compound, the EC50 in series [4] was more than 30 µM.
